Experimental data taken from ChEMBL document CHEMBL1255417, “Correlation between in vitro activity of posaconazole and in vivo efficacy against Rhizopus oryzae infection in mice” (Antimicrob Agents Chemother, 2010).
In brackets after ≈: the same amount, converted by molar mass. Activity calls are given as the source filed them. No cut-off for these calls is given here.

Key:
Rhizopus arrhizus [1] = experiment: Antifungal activity against drug-susceptible Rhizopus oryzae UTHSC 06-4133 at 5 ug by disk diffusion assay; assay type: functional; conditions: read-out: DIZ
Outline: (§1)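 Neo-Sensitabs tablet diffusion on Mueller-Hinton agar, run per the mould guidelines. Tablets are 9 mm in diameter and carry 5 ug posaconazole. The read-out is the inhibition zone diameter in mm.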

Rhizopus arrhizus [2] = experiment: Antifungal activity against drug-susceptible Rhizopus oryzae UTHSC 06-1301 after 24 to 48 hrs; assay type: functional
Outline: (§2)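 Minimum fungicidal concentration taken from the broth microdilution plates. From each well with complete inhibition (optically clear), 20 ul is plated on potato dextrose agar. Plates are incubated at 35°C for 24 to 48 h. The MFC is the lowest drug concentration giving no growth.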

Rhizopus arrhizus [3] = experiment: Antifungal activity against drug-susceptible Rhizopus oryzae UTHSC 06-2457 at 5 ug by disk diffusion assay; assay type: functional; conditions: read-out: DIZ; outline: as §1
Rhizopus arrhizus [4] = experiment: Antifungal activity against drug-susceptible Rhizopus oryzae UTHSC 02-2882 infected in OF1 mouse assessed as reduction in brain fungal load at 10-30 mg/kg, po bid treated 24 hrs after fungal infection; assay type: functional, organism-based
Outline: (§3)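 Tissue burden in immunosuppressed male OF1 mice, using cyclophosphamide 200 mg/kg i.p. plus 5-fluorouracil 150 mg/kg i.v. on day −1. Mice received 2 × 10^4 CFU i.v. by tail vein, then oral gavage at 10, 20 or 30 mg/kg BID from 24 h post-challenge, with ceftazidime cover; untreated controls. Groups of 10 were killed on day 4. Kidneys and brains were homogenized in 2 ml saline, serially diluted 10-fold, plated on PDA and counted after 24 h at 35°C.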

Rhizopus arrhizus [5] = experiment: Antifungal activity against drug-susceptible Rhizopus oryzae UTHSC 03-1826 by broth microdilution method; assay type: functional
Outline: (§4)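 Broth microdilution MIC in µg/ml, run per the CLSI (formerly NCCLS) guideline for filamentous fungi, M38-A2.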

Rhizopus arrhizus [6] = experiment: Antifungal activity against drug-intermediate Rhizopus oryzae UTHSC 07-365 infected in OF1 mouse assessed as increase in mouse survival at 20-30 mg/kg, po bid treated 24 hrs after fungal infection; assay type: functional, organism-based
Outline: (§5)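 Survival model in male OF1 mice, 30 g. Mice were immunosuppressed 1 day before infection with cyclophosphamide 200 mg/kg i.p. plus 5-fluorouracil 150 mg/kg i.v., then infected i.v. via lateral tail vein with 2 × 10^4 CFU in 0.2 ml saline. Oral gavage at 10, 20 or 30 mg/kg BID began 24 h post-challenge for 7 days. Ceftazidime 5 mg/day s.c. was given days 1–7. Groups of 10 were checked daily for 20 days; untreated controls.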

Rhizopus arrhizus [7] = experiment: Antifungal activity against drug-susceptible Rhizopus oryzae UTHSC 04-1613 by broth microdilution method; assay type: functional
Outline: (§6)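 CLSI broth microdilution for filamentous fungi (M38-A2); MIC recorded in µg/ml against clinical isolates; breakpoints applied at 24 h.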

Rhizopus arrhizus [8] = experiment: Antifungal activity against drug-susceptible Rhizopus oryzae UTHSC 05-2975 after 24 to 48 hrs; assay type: functional
Outline: (§7)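 Minimum fungicidal concentration: 20 µl from each microdilution well showing complete inhibition (optically clear) plated on potato dextrose agar, incubated 35°C for 24 to 48 h; MFC taken as lowest drug concentration giving no growth.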

Rhizopus arrhizus [9] = experiment: Antifungal activity against drug-susceptible Rhizopus oryzae UTHSC 06-4336 by broth microdilution method; assay type: functional
Outline: (§8)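 Posaconazole MIC in ug/ml, determined by broth microdilution following the CLSI guidelines for moulds (M38-A2).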

Rhizopus arrhizus [10] = experiment: Antifungal activity against drug-susceptible Rhizopus oryzae UTHSC 02-2882 infected in OF1 mouse assessed as increase in mouse survival at 20-30 mg/kg, po bid treated 24 hrs after fungal infection; assay type: functional, organism-based; outline: as §5
Rhizopus arrhizus [11] = experiment: Antifungal activity against drug-susceptible Rhizopus oryzae UTHSC 06-1301 at 5 ug by disk diffusion assay; assay type: functional; conditions: read-out: DIZ; outline: as §1
Rhizopus arrhizus [12] = experiment: Antifungal activity against drug-susceptible Rhizopus oryzae UTHSC 412-546 after 24 to 48 hrs; assay type: functional
Rhizopus arrhizus [13] = experiment: Antifungal activity against drug-susceptible Rhizopus oryzae UTHSC 04-278 by broth microdilution method; assay type: functional; outline: as §6
Rhizopus arrhizus [14] = experiment: Antifungal activity against drug-susceptible Rhizopus oryzae UTHSC 2868 after 24 to 48 hrs; assay type: functional
Rhizopus arrhizus [15] = experiment: Antifungal activity against drug-susceptible Rhizopus oryzae UTHSC 05-1679 after 24 to 48 hrs; assay type: functional; outline: as §7
Rhizopus arrhizus [16] = experiment: Antifungal activity against drug-susceptible Rhizopus oryzae UTHSC 06-4035 after 24 to 48 hrs; assay type: functional; outline: as §2
Rhizopus arrhizus [17] = experiment: Antifungal activity against drug-susceptible Rhizopus oryzae UTHSC 05-1502 by broth microdilution method; assay type: functional; outline: as §6
Rhizopus arrhizus [18] = experiment: Antifungal activity against drug-susceptible Rhizopus oryzae UTHSC 412-546 by broth microdilution method; assay type: functional
Rhizopus arrhizus [19] = experiment: Antifungal activity against drug-susceptible Rhizopus oryzae UTHSC 04-2159 by broth microdilution method; assay type: functional; outline: as §6
Rhizopus arrhizus [20] = experiment: Antifungal activity against drug-susceptible Rhizopus oryzae UTHSC 05-2975 by broth microdilution method; assay type: functional; outline: as §8
Rhizopus arrhizus [21] = experiment: Antifungal activity against drug-intermediate Rhizopus oryzae UTHSC 04-3109 infected in OF1 mouse assessed as reduction in kidney fungal load at 10-30 mg/kg, po bid treated 24 hrs after fungal infection; assay type: functional, organism-based; outline: as §3
Rhizopus arrhizus [22] = experiment: Antifungal activity against drug-susceptible Rhizopus oryzae UTHSC 06-434 after 24 to 48 hrs; assay type: functional; outline: as §2
Rhizopus arrhizus [23] = experiment: Antifungal activity against drug-susceptible Rhizopus oryzae UTHSC 06-434 by broth microdilution method; assay type: functional; outline: as §8
Rhizopus arrhizus [24] = experiment: Antifungal activity against drug-susceptible Rhizopus oryzae UTHSC 03-1826 at 5 ug by disk diffusion assay; assay type: functional; conditions: read-out: DIZ
Outline: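 Neo-Sensitabs tablet diffusion on Mueller-Hinton agar, following the guidelines for molds. Tablets were 9 mm in diameter and held 5 µg of drug. The read-out was inhibition zone diameter in mm.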

Rhizopus arrhizus [25] = experiment: Antifungal activity against drug-susceptible Rhizopus oryzae UTHSC 03-2970 by broth microdilution method; assay type: functional; outline: as §4
Rhizopus arrhizus [26] = experiment: Antifungal activity against drug-susceptible Rhizopus oryzae UTHSC 05-197 at 5 ug by disk diffusion assay; assay type: functional; conditions: read-out: DIZ
Outline: (§9)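 Neo-Sensitabs tablet diffusion on Mueller-Hinton agar, following guidelines for molds; 9 mm tablets containing 5 µg posaconazole; inhibition zone diameter measured in mm; zone breakpoints applied at 24 h.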

Rhizopus arrhizus [27] = experiment: Antifungal activity against drug-susceptible Rhizopus oryzae UTHSC 04-1613 at 5 ug by disk diffusion assay; assay type: functional; conditions: read-out: DIZ; outline: as §9
Rhizopus arrhizus [28] = experiment: Antifungal activity against drug-susceptible Rhizopus oryzae UTHSC 05-3580 at 5 ug by disk diffusion assay; assay type: functional; conditions: read-out: DIZ; outline: as §1
Rhizopus arrhizus [29] = experiment: Antifungal activity against drug-susceptible Rhizopus oryzae UTHSC 05-1679 at 5 ug by disk diffusion assay; assay type: functional; conditions: read-out: DIZ; outline: as §9
Rhizopus arrhizus [30] = experiment: Antifungal activity against drug-susceptible Rhizopus oryzae UTHSC 03-511 after 24 to 48 hrs; assay type: functional; outline: as §7
Rhizopus arrhizus [31] = experiment: Antifungal activity against drug-susceptible Rhizopus oryzae UTHSC 02-439 after 24 to 48 hrs; assay type: functional
Rhizopus arrhizus [32] = experiment: Antifungal activity against drug-susceptible Rhizopus oryzae UTHSC 06-4152 at 5 ug by disk diffusion assay; assay type: functional; conditions: read-out: DIZ; outline: as §1
Rhizopus arrhizus [33] = experiment: Antifungal activity against drug-susceptible Rhizopus oryzae UTHSC 03-3110 at 5 ug by disk diffusion assay; assay type: functional; conditions: read-out: DIZ; outline: as §9
Rhizopus arrhizus [34] = experiment: Antifungal activity against drug-intermediate Rhizopus oryzae UTHSC 04-3109 infected in OF1 mouse assessed as increase in mouse survival at 20-30 mg/kg, po bid treated 24 hrs after fungal infection; assay type: functional, organism-based; outline: as §5

Compound: CC[C@@H]([C@H](C)O)n1ncn(-c2ccc(N3CCN(c4ccc(OC[C@@H]5CO[C@@](Cn6cncn6)(c6ccc(F)cc6F)C5)cc4)CC3)cc2)c1=O [POSACONAZOLE]
- zone of inhibition at 5 µg/disc (Rhizopus arrhizus [1]): 23 mm
- MFC (Rhizopus arrhizus [2]): 1 mg/L (≈ 1.43 µM)
- zone of inhibition at 5 µg/disc (Rhizopus arrhizus [3]): 14 mm
- Activity (Rhizopus arrhizus [4]): Active
- MIC (Rhizopus arrhizus [5]): 0.5 mg/L (≈ 0.713 µM)
- Activity (Rhizopus arrhizus [6]): Active
- MIC (Rhizopus arrhizus [7]): 0.5 mg/L (≈ 0.713 µM)
- MFC (Rhizopus arrhizus [8]): 2 mg/L (≈ 2.85 µM)
- MIC (Rhizopus arrhizus [9]): 0.5 mg/L (≈ 0.713 µM)
- Activity (Rhizopus arrhizus [10]): Active
- zone of inhibition at 5 µg/disc (Rhizopus arrhizus [11]): 25 mm
- MFC (Rhizopus arrhizus [12]): 8 mg/L (≈ 11.4 µM)
- MIC (Rhizopus arrhizus [13]): 1 mg/L (≈ 1.43 µM)
- MFC (Rhizopus arrhizus [14]): 8 mg/L (≈ 11.4 µM)
- MFC (Rhizopus arrhizus [15]): 0.5 mg/L (≈ 0.713 µM)
- MFC (Rhizopus arrhizus [16]): 0.5 mg/L (≈ 0.713 µM)
- MIC (Rhizopus arrhizus [17]): 0.5 mg/L (≈ 0.713 µM)
- MIC (Rhizopus arrhizus [18]): 1 mg/L (≈ 1.43 µM)
- MIC (Rhizopus arrhizus [19]): 0.5 mg/L (≈ 0.713 µM)
- MIC (Rhizopus arrhizus [20]): 1 mg/L (≈ 1.43 µM)
- Activity (Rhizopus arrhizus [21]): Active
- MFC (Rhizopus arrhizus [22]): 1 mg/L (≈ 1.43 µM)
- MIC (Rhizopus arrhizus [23]): 1 mg/L (≈ 1.43 µM)
- zone of inhibition at 5 µg/disc (Rhizopus arrhizus [24]): 18 mm
- MIC (Rhizopus arrhizus [25]): 1 mg/L (≈ 1.43 µM)
- zone of inhibition at 5 µg/disc (Rhizopus arrhizus [26]): 21 mm
- zone of inhibition at 5 µg/disc (Rhizopus arrhizus [27]): 22 mm
- zone of inhibition at 5 µg/disc (Rhizopus arrhizus [28]): 25 mm
- zone of inhibition at 5 µg/disc (Rhizopus arrhizus [29]): 18 mm
- MFC (Rhizopus arrhizus [30]): 1 mg/L (≈ 1.43 µM)
- MFC (Rhizopus arrhizus [31]): 0.5 mg/L (≈ 0.713 µM)
- zone of inhibition at 5 µg/disc (Rhizopus arrhizus [32]): 22 mm
- zone of inhibition at 5 µg/disc (Rhizopus arrhizus [33]): 17 mm
- Activity (Rhizopus arrhizus [34]): Active
